Assay results reported in ChEMBL document CHEMBL1122389, “Synthesis and substituent effects on antibacterial activity, alkaline hydrolysis rates, and infrared absorption frequencies of some cephem analogues related to latamoxef (moxalactam)” (J Med Chem, 1983).

Assays:
[1] = test system: Klebsiella pneumoniae; assay: Minimum inhibitory concentration (MIC) against Klebsiella pneumoniae SRL-1 in agar dilution method; type: functional
Method in brief: (§1)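 Agar dilution on sensitivity test agar. Overnight tryptose broth culture diluted in the same broth to about 10^6 cells/mL and inoculated onto agar containing serial twofold dilutions of antibiotic. Incubated at 37 °C for 18–20 h. MIC taken as the lowest concentration inhibiting visible growth.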

[2] = V max(beta-lactam) measured in dimethyl sulfoxide; type: ADME
Method in brief: (§2)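 IR stretching frequencies measured in dimethyl sulfoxide solution. Frequencies are calibrated against the rotational bands of the vapor.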

[3] = V max(amide I) measured in dimethyl sulfoxide; type: ADME; method in brief: as §2
[4] = test system: Escherichia coli; assay: Minimum inhibitory concentration (MIC) against Escherichia coli NIHJ JC-2 in agar dilution method; type: functional; method in brief: as §1
[5] = Pseudo-first order rate of beta-lactam cleavage at pH 9.2 and 35 degrees C; type: ADME
Method in brief: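 Alkaline hydrolysis at pH 9.2 and 35.0 °C, followed as loss of absorbance near 260 nm. This is a slightly lower pH than a pH 9.94 carbonate buffer (NaHCO3 + Na2CO3 + NaCl, μ = 0.5). Pseudo-first-order k is obtained by least squares over the linear regions at 95% confidence.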

[6] = test system: Escherichia coli; assay: Minimum inhibitory concentration (MIC) against Escherichia coli NIHJ JC-2 in gradient plate method; type: functional
Method in brief: (§3)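 Gradient plate technique. Compound is incorporated into a tilted bottom agar layer, then overlaid horizontally with compound-free agar. A 10^6 cells/mL suspension is streaked across the gradient and incubated at 37 °C for 18–20 h. MIC is calculated from the growth distance along the streak and the original bottom-layer concentration.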

[7] = test system: Klebsiella pneumoniae; assay: Minimum inhibitory concentration (MIC) against Klebsiella pneumoniae SRL-1 in gradient plate method; type: functional; method in brief: as §3
[8] = test system: Klebsiella pneumoniae; assay: Minimum inhibitory concentration (MIC) against Klebsiella pneumoniae SRL-1 iin agar dilution method; type: functional; method in brief: as §1

Compound	MIC [1]	Vmax [2]	Vmax [3]	MIC [4]	k [5]	MIC [6]	MIC [7]	MIC [8]
Cn1nnnc1SCC1=C(C(=O)[O-])N2C(=O)[C@@](C)(NC(=O)C(C(=O)[O-])c3ccc(O)cc3)C2OC1.[Na+].[Na+] (some centres undefined)	12.5 µg/mL	1774.5 cm⁻¹	1668.2 cm⁻¹	12.5 µg/mL	0.0148 h⁻¹			
Cn1nnnc1SCC1=C(C(=O)[O-])N2C(=O)[C@@H](NC(=O)C(C(=O)[O-])c3ccc(O)cc3)C2OC1.[Na+].[Na+] (some centres undefined)		1779.2 cm⁻¹	1665.4 cm⁻¹		0.127 h⁻¹	0.29 µg/mL	0.3 µg/mL	
Cn1nnnc1SCC1=C(C(=O)[O-])N2C(=O)[C@@H](NC(=O)Cc3ccc(O)cc3)C2SC1.[Na+] (some centres undefined)		1773.1 cm⁻¹	1676.3 cm⁻¹		0.0227 h⁻¹	1.2 µg/mL	1.4 µg/mL	
COC1(NC(=O)C(C(=O)[O-])c2ccc(O)cc2)C(=O)N2C(C(=O)[O-])=C(CSc3nnnn3C)CCC21.[Na+].[Na+] (centres undefined)	3.13 µg/mL	1757 cm⁻¹	1684.5 cm⁻¹	6.25 µg/mL	0.0694 h⁻¹			
CO[C@@]1(NC(=O)Cc2ccc(O)cc2)C(=O)N2C(C(=O)[O-])=C(CSc3nnnn3C)COC21.[Na+] (some centres undefined)		1772.9 cm⁻¹	1694.9 cm⁻¹		0.228 h⁻¹	0.08 µg/mL	0.1 µg/mL	
Cn1nnnc1SCC1=C(C(=O)[O-])N2C(=O)[C@@H](NC(=O)C(C(=O)[O-])c3ccc(O)cc3)C2SC1.[Na+].[Na+] (some centres undefined)		1770 cm⁻¹	1669 cm⁻¹		0.0239 h⁻¹	1.5 µg/mL	2.3 µg/mL	
Cn1nnnc1SCC1=C(C(=O)[O-])N2C(=O)[C@@H](NC(=O)Cc3ccc(O)cc3)C2OC1.[Na+] (some centres undefined)		1778.2 cm⁻¹	1674.5 cm⁻¹		0.139 h⁻¹	0.34 µg/mL	0.31 µg/mL	
CO[C@@]1(NC(=O)Cc2ccc(O)cc2)C(=O)N2C(C(=O)[O-])=C(CSc3nnnn3C)CSC21.[Na+] (some centres undefined)		1768.1 cm⁻¹	1690.6 cm⁻¹		0.0351 h⁻¹	0.5 µg/mL	1.3 µg/mL	
CO[C@@]1(NC(=O)C(C(=O)[O-])c2ccc(O)cc2)C(=O)N2C(C(=O)[O-])=C(CSc3nnnn3C)COC21.[Na+].[Na+] (some centres undefined)		1771.8 cm⁻¹	1686.6 cm⁻¹	0.1 µg/mL	0.178 h⁻¹	0.09 µg/mL	0.06 µg/mL	0.1 µg/mL
CO[C@@]1(NC(=O)C(C(=O)[O-])c2ccc(O)cc2)C(=O)N2C(C(=O)[O-])=C(CSc3nnnn3C)CSC21.[Na+].[Na+] (some centres undefined)		1767.8 cm⁻¹	1682.3 cm⁻¹	0.78 µg/mL	0.0239 h⁻¹	0.55 µg/mL	0.37 µg/mL	0.39 µg/mL
